Measured values published in article PMC7127737 (Bioorganic & Medicinal Chemistry Letters, 2008).

Legend:
human CpA = molecular target: T1, human CpA (Homo sapiens, UniProt P15085); experiment: Inhibition of recombinant human CpA, fluorescence assay; type: biochemical; details: for more potent inhibition of CpA relative to 1a: compared with 1a; for selectivity for ACE2 versus CpA: ratio of Ki Apps CpA/ACE2
T1 sequence (P15085 111-419): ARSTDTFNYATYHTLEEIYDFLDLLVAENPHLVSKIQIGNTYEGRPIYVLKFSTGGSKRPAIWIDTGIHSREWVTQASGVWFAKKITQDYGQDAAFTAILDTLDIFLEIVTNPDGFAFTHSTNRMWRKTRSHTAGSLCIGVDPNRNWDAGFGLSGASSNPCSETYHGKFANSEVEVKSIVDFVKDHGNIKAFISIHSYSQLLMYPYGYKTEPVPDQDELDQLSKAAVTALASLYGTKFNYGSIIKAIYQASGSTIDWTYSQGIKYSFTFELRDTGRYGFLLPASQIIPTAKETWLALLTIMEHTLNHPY
Method in brief: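 Recombinant human CpA (37 nM) was run with 30 μM Abz-Gly-Gly-Nph-OH, and recombinant human ACE2 (0.4 nM) with 30 μM MCA-Tyr-Val-Ala-Asp-Ala-Pro-Lys(DNP)-OH. Both used 50 mM Hepes pH 7.5, 1 μM Zn(OAc)2, 100 μM TCEP, 300 μM CHAPS and 300 mM NaCl. Compound was pre-incubated before substrate; read-out was fluorescence. Ki App is the mean of ≥2 assays; selectivity is the CpA/ACE2 Ki App ratio.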

human ACE = human ACE (Homo sapiens, UniProt P12821); experiment: Inhibition of recombinant human ACE, fluorescence assay; type: biochemical; details: ratio of Ki Apps ACE/ACE2
Method in brief: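 Buffer: 50 mM Hepes, 300 mM NaCl, 300 μM CHAPS, 1 μM Zn(OAc)2, 100 μM TCEP, pH 7.5. Thiols were diluted from 10 mM stocks in 50% aqueous acetonitrile and pre-incubated before substrate addition. Values are means of ≥2 assays.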

human NEP = human NEP (Homo sapiens, UniProt P08473); experiment: Inhibition of recombinant human NEP, fluorescence assay; type: biochemical; details: ratio of Ki Apps NEP/ACE2
Method in brief: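 Fluorescence protease assays, both in 50 mM Hepes pH 7.5 with 1 μM Zn(OAc)2, 100 μM TCEP, 300 μM CHAPS and 300 mM NaCl. NEP: recombinant human enzyme (0.15 nM) with 2 μM FAM-[…]TAMRA)-NH2. ACE2: recombinant human enzyme (0.4 nM) with 30 μM MCA-Tyr-Val-Ala-Asp-Ala-Pro-Lys(DNP)-OH. Compound was pre-incubated before substrate. Ki App is the mean of ≥2 assays; the NEP/ACE2 ratio gives selectivity.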

ACE2 = details: read-out: ACE2 IC50; reversible inhibitor; cited from earlier work

human NEP, sequence (P08473 whole entry): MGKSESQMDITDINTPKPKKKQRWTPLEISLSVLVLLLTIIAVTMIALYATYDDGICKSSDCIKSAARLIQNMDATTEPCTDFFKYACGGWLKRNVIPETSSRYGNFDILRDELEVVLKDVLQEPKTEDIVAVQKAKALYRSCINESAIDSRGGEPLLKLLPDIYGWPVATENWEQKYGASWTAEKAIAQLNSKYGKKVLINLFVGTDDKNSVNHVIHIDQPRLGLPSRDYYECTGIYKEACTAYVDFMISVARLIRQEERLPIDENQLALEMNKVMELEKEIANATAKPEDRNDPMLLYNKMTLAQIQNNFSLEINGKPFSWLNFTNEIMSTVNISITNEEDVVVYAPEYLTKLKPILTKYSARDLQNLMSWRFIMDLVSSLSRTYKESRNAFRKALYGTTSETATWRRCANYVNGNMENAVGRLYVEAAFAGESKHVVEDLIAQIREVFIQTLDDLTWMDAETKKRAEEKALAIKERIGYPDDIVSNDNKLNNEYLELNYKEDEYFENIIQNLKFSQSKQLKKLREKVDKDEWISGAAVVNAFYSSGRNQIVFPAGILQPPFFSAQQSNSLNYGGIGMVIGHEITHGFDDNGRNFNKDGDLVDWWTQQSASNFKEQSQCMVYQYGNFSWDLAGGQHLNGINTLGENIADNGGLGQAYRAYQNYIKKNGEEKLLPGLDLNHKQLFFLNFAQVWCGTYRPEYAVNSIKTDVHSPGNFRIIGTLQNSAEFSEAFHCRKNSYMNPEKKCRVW
human ACE, sequence (P12821 30-1306): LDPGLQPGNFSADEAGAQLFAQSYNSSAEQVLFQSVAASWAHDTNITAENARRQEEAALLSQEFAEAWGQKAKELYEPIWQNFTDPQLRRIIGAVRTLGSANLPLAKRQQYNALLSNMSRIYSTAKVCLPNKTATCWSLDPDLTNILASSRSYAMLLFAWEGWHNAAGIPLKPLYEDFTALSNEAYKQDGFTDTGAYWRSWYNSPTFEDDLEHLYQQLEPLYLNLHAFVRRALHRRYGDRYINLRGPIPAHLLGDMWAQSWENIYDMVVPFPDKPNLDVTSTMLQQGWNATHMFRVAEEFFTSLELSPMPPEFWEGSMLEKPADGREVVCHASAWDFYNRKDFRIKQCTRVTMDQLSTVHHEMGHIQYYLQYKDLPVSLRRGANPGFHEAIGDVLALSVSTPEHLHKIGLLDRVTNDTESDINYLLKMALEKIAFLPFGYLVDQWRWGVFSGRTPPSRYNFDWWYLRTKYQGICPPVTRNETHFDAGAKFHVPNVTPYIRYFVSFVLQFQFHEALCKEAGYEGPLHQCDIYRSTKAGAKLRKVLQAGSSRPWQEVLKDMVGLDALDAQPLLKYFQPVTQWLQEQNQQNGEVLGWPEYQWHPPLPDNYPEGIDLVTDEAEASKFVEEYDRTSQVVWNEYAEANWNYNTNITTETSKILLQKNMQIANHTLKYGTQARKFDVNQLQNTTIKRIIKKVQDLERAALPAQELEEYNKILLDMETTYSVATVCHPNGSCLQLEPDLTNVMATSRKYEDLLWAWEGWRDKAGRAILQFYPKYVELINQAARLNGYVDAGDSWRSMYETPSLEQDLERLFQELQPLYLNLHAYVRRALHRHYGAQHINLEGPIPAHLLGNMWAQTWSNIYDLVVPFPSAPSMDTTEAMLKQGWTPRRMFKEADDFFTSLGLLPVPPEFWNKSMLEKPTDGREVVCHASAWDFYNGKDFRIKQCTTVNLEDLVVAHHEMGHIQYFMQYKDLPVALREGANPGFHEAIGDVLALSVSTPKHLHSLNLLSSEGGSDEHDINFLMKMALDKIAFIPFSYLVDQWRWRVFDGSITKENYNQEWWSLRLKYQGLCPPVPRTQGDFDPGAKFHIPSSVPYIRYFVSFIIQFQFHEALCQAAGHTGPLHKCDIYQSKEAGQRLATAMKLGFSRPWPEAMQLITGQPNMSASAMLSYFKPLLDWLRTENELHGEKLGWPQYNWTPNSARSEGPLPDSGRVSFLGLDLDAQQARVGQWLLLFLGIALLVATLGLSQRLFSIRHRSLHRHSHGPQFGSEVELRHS

Row | more potent inhibition of CpA relative to 1a (human CpA) [fold] | selectivity for ACE2 versus CpA (human CpA) [fold] | selectivity for ACE2 versus ACE (human ACE) [fold] | selectivity for ACE2 versus NEP (human NEP) [fold] | Compound | IC50 (ACE2) [nM]
1 | > 10 | – | – | – | CC[C@@H](C)[C@H](S)C(=O)N[C@@H](Cc1ccccc1)C(=O)O [1d, N-[(2S,3R)-2-Mercapto-3-methylpentanoyl]-L-phenylalanine] | –
2 | > 10 | – | – | – | CC[C@@H](C)[C@H](S)C(=O)N[C@@H](Cc1ccc(O)cc1)C(=O)O [1e, N-[(2S,3R)-2-Mercapto-3-methylpentanoyl]-L-tyrosine] | –
3 | – | > 100 | > 100 | – | CC[C@@H](C)[C@H](S)C(=O)N[C@@H](Cc1cccc2ccccc12)C(=O)O [1f, N-[(2S,3R)-2-Mercapto-3-methylpentanoyl]-3-(1-naphthalenyl)-L-alanine] | –
4 | – | > 100 | > 100 | – | CC[C@@H](C)[C@H](S)C(=O)N[C@@H](Cc1ccc2ccccc2c1)C(=O)O [1g, N-[(2S,3R)-2-Mercapto-3-methylpentanoyl]-3-(2-naphthalenyl)-L-alanine] | –
5 | – | > 100 | > 100 | – | CC[C@@H](C)[C@H](S)C(=O)N[C@@H](Cc1ccccc1Oc1ccccc1)C(=O)O [1j, N-[(2S,3R)-2-Mercapto-3-methylpentanoyl]-2-(phenyloxy)-L-phenylalanine] | –
6 | – | > 100 | > 100 | 14 | CC[C@@H](C)[C@H](S)C(=O)N[C@@H](Cc1cccc(Oc2ccccc2)c1)C(=O)O [1k, N-[(2S,3R)-2-Mercapto-3-methylpentanoyl]-3-(phenyloxy)-L-phenylalanine] | –
7 | – | > 100 | > 100 | 5 | CC[C@@H](C)[C@H](S)C(=O)N[C@@H](Cc1ccc(Oc2ccccc2)cc1)C(=O)O [1l, N-[(2S,3R)-2-Mercapto-3-methylpentanoyl]-O-phenyl-L-tyrosine] | –
8 | – | > 750 | > 750 | > 750 | CC[C@@H](C)[C@H](S)C(=O)N[C@@H](Cc1ccc(OCc2ccc(F)c(F)c2)cc1)C(=O)O [1r, O-[(3,4-Difluorophenyl)methyl]-N-[(2S,3R)-2-mercapto-3-methylpentanoyl]-L-tyrosine] | –
9 | – | – | – | – | CC(C)C[C@H](N[C@@H](Cc1cncn1Cc1cc(Cl)cc(Cl)c1)C(=O)O)C(=O)O [MLN-4760] | 0.44
